Assay outcomes deposited in PubChem by several laboratories.
HCT116 bCat-KO = beta-catenin-lacking colon tumor cell growth suppression; 1.5% of 140,000 active; HCT116 beta-catenin knockout viability, CellTiter-Glo, 60 h; hits give low values; viability, % at 10 µM;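 active means viability at or under a set limit, the compound median less 4 SD, cut at about 6% in these data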;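 further: 0% = Hyamine 1622 control at 20 µM and 100% = untreated cell control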
Lung fibro prol = blocks proliferation of human lung fibroblasts. LL 47 human lung fibroblast viability, ATP luminescence; hits give low values. viability, % at 10 µM. 1.1% of 85,000 active;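 active means viability at or below 50% in the single dose screen; inactive means viability above 50%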;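 further: compound exposure lasted 72 h before the ATP readout; 100% = median luminescence of untreated cell-only wells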
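Signal: luminescent ATP detection, CellTiter-Glo; assay system: LL 47 human lung fibroblasts; input: 1,150 cells/well; incubation: overnight cell rest, 72 h compound treatment at 37 °C; measure: % viability versus median cells-only luminescence; medium: IMEM growth medium with 15% fetal bovine serum; dosing: compound addition at 0.1% DMSO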
HCT116 PTEN-null = PTEN-deleted cell growth suppression. HCT116 PTEN-null viability, CellTiter-Glo, 60 h; hits give low values. viability, % at 10 µM. 1.2% of 140,000 active. AID 827;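 active means viability at or below a set limit, 4 SD under the median of all tested compounds, cut at about 3.7% in these data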;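 further: PTEN knockout HCT116 line with beta catenin targeted HCT116 as companion control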
HUVEC prolif 384 = inhibitors of human endothelial cell proliferation; viability, % at 10 µM (by protocol); 1.1% of 86,000 active; HUVEC proliferation, CellTiter-Glo luminescence, 72 h; hits give low values;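 active means viability at or below 30%; inactive means viability above 30%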;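 further: 100% = median luminescence of DMSO-only cell control wells on each plate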
H69AR inhibit = growth inhibitors of human H69AR lung tumor cells; 6% of 85,000 active; viability, % at 10 µM; H69AR lung tumor viability, ATP luminescence, 72 h; hits give low values;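 active means viability at or below 40%; inactive means viability above 40%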;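 further: multidrug resistant small cell line overexpressing MRP-1 efflux transporter; 100% = mean luminescence of untreated control wells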
Pyk2 oligo antag = blocks oligomerization of human Pyk2 in cells; AID 1347419; Q293 cells, Pyk2 FERM NanoBiT luminescence; hits give low values; z-score (the deposit names both 25 µM and 10 µM); Q14289; 0.83% of 99,000 active;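 active means Z-score of -3 or lower, scaled per plate to the spread of control and sample wells; inactive means z-score above -3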;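 further: negative z-score means lost luminescence so less FERM oligomerization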
Target sequence (Q14289 whole entry, looked up): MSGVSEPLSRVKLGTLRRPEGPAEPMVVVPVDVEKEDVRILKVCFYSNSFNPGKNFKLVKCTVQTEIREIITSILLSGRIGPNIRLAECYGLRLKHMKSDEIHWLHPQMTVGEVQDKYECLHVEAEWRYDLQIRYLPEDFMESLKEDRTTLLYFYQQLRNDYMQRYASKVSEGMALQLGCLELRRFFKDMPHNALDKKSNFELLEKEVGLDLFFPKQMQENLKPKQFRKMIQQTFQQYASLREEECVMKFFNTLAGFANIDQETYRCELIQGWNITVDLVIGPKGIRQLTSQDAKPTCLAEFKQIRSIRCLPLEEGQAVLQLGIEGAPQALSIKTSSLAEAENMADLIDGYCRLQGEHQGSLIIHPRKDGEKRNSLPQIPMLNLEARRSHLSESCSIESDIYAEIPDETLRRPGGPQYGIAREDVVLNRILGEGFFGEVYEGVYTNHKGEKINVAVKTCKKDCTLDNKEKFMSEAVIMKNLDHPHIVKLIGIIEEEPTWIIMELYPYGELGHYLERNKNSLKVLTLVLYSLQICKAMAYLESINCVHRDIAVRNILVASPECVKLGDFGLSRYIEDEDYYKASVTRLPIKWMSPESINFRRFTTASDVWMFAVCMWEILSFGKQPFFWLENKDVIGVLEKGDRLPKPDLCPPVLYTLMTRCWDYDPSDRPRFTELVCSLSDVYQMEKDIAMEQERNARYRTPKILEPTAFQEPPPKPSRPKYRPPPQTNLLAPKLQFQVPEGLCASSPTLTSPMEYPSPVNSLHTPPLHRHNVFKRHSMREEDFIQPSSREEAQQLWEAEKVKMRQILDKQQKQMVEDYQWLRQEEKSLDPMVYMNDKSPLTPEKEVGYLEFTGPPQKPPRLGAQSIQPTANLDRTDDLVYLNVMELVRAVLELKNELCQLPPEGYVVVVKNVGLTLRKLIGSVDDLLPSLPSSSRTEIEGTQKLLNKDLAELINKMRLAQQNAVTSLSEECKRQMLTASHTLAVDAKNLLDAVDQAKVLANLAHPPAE
An asterisk follows results filed as active; / = no result shown. Only a selection was taken, and hits are over-represented in it overall.

SMILES	HCT116 bCat-KO	Lung fibro prol	HCT116 PTEN-null	HUVEC prolif 384	H69AR inhibit	Pyk2 oligo antag
NNc1ncnc2c1cnn2-c1ccccc1	75.5	91.5	77.0	72.9	20.3*	-0.74
CCCCCCc1cc2cc(-c3nnc(-c4cc(OC)c(OC)c(OC)c4)o3)c(=O)oc2cc1O	10.8	62.1	9.0	75.9	2.3*	/
CCn1cc(/C=N\NC(=O)c2ccccc2Cl)cn1	86.0	/	102.9	/	/	/
CC1=C/C(=N\OS(=O)(=O)c2ccccc2)C(C)=CC1=O	1.8*	/	1.7*	/	/	-0.88
Cc1cc(C)c2oc(-c3ccc(C)c(NC(=S)NC(=O)c4cccs4)c3)nc2c1	3.8*	/	2.7*	/	/	-3.67*
Cc1ccc(/C(N)=N/OC(=O)c2ccco2)cc1	96.0	98.5	93.5	83.5	75.6	1.05
O=C(Nc1ccc(S(=O)(=O)N2CCOCC2)cc1)c1ccco1	92.7	88.8	100.6	87.2	84.1	-0.45
CC(C)(C)NS(=O)(=O)c1ccc(CCC(=O)NCc2cccnc2)cc1	89.8	98.5	88.1	94.0	87.0	-0.1
CC(C)(C=O)C1=CC(=O)c2ccccc2C1=O	1.3*	/	1.7*	/	/	/
O=c1c2c3nc4ccccc4nc3n(-c3ccc4c(c3)OCCO4)c2ncn1CC1CCCO1 (configuration not stated)	/	109.0	/	101.8	90.2	/
O=C(Nc1nnc(-c2cccs2)o1)c1cccc(F)c1	/	64.4	/	50.7	103.4	/
C=CCNC(=O)c1ccccc1NC(=O)c1ccccc1C	0.8*	96.5	1.0*	97.1	83.4	0.67
Cc1cc(C(=O)Nc2ccc(N3CCOCC3)cc2)c2ccccc2n1	81.1	100.2	74.8	89.0	90.8	-0.32
O=C(N/C(=C/c1cccc([N+](=O)[O-])c1)C(=O)N1CCCCC1)c1cccs1	88.9	/	82.9	/	/	/
Cc1ccc(S(=O)(=O)c2cc3c(=O)n4ccccc4nc3n(Cc3ccco3)c2=N)cc1C	69.6	73.4	62.4	86.9	7.8*	/
Nc1nc(NC(=O)c2cccc(S(=O)(=O)N3CCCCCC3)c2)nc(-c2ccccc2)n1	107.5	24.9*	88.9	63.0	5.3*	-0.15
C=CCn1c(SCC(=O)c2cccs2)nc2sc(CC)cc2c1=O	80.7	90.3	73.8	91.2	71.9	-3.23*
Cc1cc([N+](=O)[O-])c2[nH]c(C(=O)N/N=C/c3ccccc3C(=O)O)c(-c3ccccc3)c2c1	71.8	/	81.4	/	/	-3.03*
Cc1ccc(N=Cc2c(O)n(-c3nccs3)c(=O)c3ccccc23)cc1	98.9	/	104.5	/	/	/
CC(C)COC(=O)c1ccc2c(c1O)C(=O)c1ccccc1C2=O	37.6	75.5	26.4	10.2*	44.6	0.32
O=C(CSc1nnnn1-c1ccccc1)CC(=O)Nc1ccc(Cl)cc1	83.6	83.3	82.3	63.7	17.3*	-0.01
CCCCC(CCCC)=N/N=C/c1c(O)n(CC)c2cc(C3=NNC(=O)CC3)ccc12	39.3	78.0	30.9	100.3	33.3*	1.58
O=C(Cn1nc(-c2cccc([N+](=O)[O-])c2)c2ccccc2c1=O)Nc1cccnc1	96.3	98.9	95.9	103.6	66.8	-0.21
COc1cc(/C=C2/C(=N)N3C=CSC3=NC2=O)ccc1OCCCOc1ccccc1C	82.0	66.3	85.7	14.9*	6.1*	0.03
CCOC(=O)/C=c1\s/c(=C\c2ccc3c(c2)OCCO3)c(=O)n1CC(=O)NCC1CCCO1 (configuration not stated)	82.2	102.9	84.8	91.2	86.1	-1.2
SMILES	HCT116 bCat-KO	Lung fibro prol	HCT116 PTEN-null	HUVEC prolif 384	H69AR inhibit	Pyk2 oligo antag
COc1ccc(-c2nnc(SCCc3ccccc3)n2N)cc1	96.1	45.7*	109.0	99.5	96.0	0.12
c1ccc(-n2ncc3c(NCC4CCCO4)ncnc32)cc1 (configuration not stated)	63.5	96.1	81.8	84.2	41.3	0.29
Cc1[nH]c2ccccc2c1C1=NNC(=Nc2ccc(F)cc2)SC1	13.6	/	17.9	/	/	/
COc1cccc(C2C(C(=O)Nc3cccnc3)=C(C)Nc3nnnn32)c1OC (configuration not stated)	74.3	89.7	80.1	96.6	86.8	-0.16
Cc1cc(C)c2oc(-c3cccc(NC(=O)c4ccc(F)cc4)c3)nc2c1	89.3	99.1	98.7	39.5	17.3*	0.52
COc1ccc(C(C(=O)NC2CCCC2)N(C(=O)c2ccoc2C)c2ccc(C)c(C)c2)cc1 (configuration not stated)	65.6	/	65.6	/	/	/
COc1ccc(/C=C2/C(=O)N(CC3CCCO3)C(=S)N2C)c(OC)c1 (configuration not stated)	89.8	/	84.0	/	/	-1.82
O=C(CN1N=C(c2ccc(Cl)cc2)CCC1=O)NCCN1CCc2ccccc2C1	72.7	/	77.6	/	/	/
CC(CN1CCOCC1)OC(=O)C(c1ccccc1)c1ccccc1 (configuration not stated)	84.0	95.9	96.5	92.3	85.8	-0.41
CCCCCCCCOC(=O)c1ccc(N)cc1	96.9	101.9	90.5	87.7	105.4	-3.3*
CCOC(=O)C(NC(=O)c1ccc(OC)cc1)(N1CCCC1=O)C(F)(F)F (configuration not stated)	100.6	/	93.7	/	/	/
O=C(NCc1ccco1)C(c1ccccc1)N(Cc1ccccc1)C(=O)Cn1nnc2ccccc21 (configuration not stated)	97.6	92.5	81.0	76.5	68.3	-4.13*
CC(Nc1nc(N2CCCCC2)nc2ccccc12)c1ccccc1 (configuration not stated)	4.2*	21.3*	3.8	3.6*	3.2*	-1.78
CCC(=O)OCCNc1cc(SCCC(=O)OC)c2nonc2c1[N+](=O)[O-]	67.4	/	67.4	/	/	/
O=C(N/N=C\c1c(O)ccc2ccccc12)c1ccc(Cn2cccn2)o1	5.6*	/	5.3	/	/	/
Clc1cc(Cl)cc(CSc2nnc(-c3sccc3-n3cccc3)o2)c1	84.8	/	83.7	/	/	-1.55
COC(=O)[C@@]1(Cc2ccc(F)cc2)[C@H]2c3cc(C(=O)N(C)C)n(Cc4nc5ccccc5[nH]4)c3C[C@H]2CN1C(=O)c1ccccc1	30.5	/	30.6	/	/	/
O=C(O)c1cc(-c2cccc(Cl)c2)nc2nc(N3CCCCC3)sc12	89.5	/	96.7	/	/	/
CCOc1ccc(CN(C)CC(=O)Nc2ccc(N3CCOCC3)cc2)cc1OC	94.7	/	95.0	/	/	/
COc1ccc(C(C(=O)NC2CCCCC2)N(C(=O)CCl)c2ccc(Cl)cc2)cc1 (configuration not stated)	1.8*	/	1.8*	/	/	-0.47
COc1cccc2cc(C(=O)N3CCc4ccccc43)c(=O)oc12	102.5	109.1	101.8	107.0	83.7	-3.04*
